Active and inactive are the calls of the source. The rule behind the calls is not given here.

The subject of data set [1] is HepG2. Kind of data set: Protection against AfB1-induced toxicity in human HepG2 cells assessed as increase in live cell area at >0.5 uM measured after 48 hrs by calcein-AM/Hoechst 33342 staining based high-content imaging analysis relative to control. In kind it is functional.
In data set [2] the test system is HepG2. In words: Protection against AfB1-induced toxicity in human HepG2 cells assessed as live cell area at 0.5 uM measured after 48 hrs by calcein-AM/Hoechst 33342 staining based high-content imaging analysis relative to control. It is filed as functional.
Data set [3] deals with HepG2. Kind of data set: Toxicity in human HepG2 cells measured after 48 hrs by calcein-AM/Hoechst 33342 staining based high-content imaging analysis. It is filed as cell-based. The settings on record: hepg2, 48 h.
The test system of data set [4] is HepG2. Kind of data set: Protection against AfB1-induced toxicity in human HepG2 cells assessed as live cell area at 50 uM measured after 48 hrs by calcein-AM/Hoechst 33342 staining based high-content imaging analysis relative to control. In kind it is functional.
Data set [5] deals with HepG2. Kind of data set: Protection against AfB1-induced morphological changes in 3D-spheroids of human HepG2 cells up to 10 uM measured after 3 days by calcein-AM/Hoechst 33342 staining based microscopic analysis. In kind it is functional, cell-based. A digest of the protocol:
(§1)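 HepG2 spheroids: 1000 cells/well in ultralow-attachment plates, grown 4 days to tight spheroids, then test compounds (10 μM) plus AfB1 in complete EMEM for 3 further days. Calcein AM/Hoechst staining and high-content imaging of viability and live spheroid size. Live cell area relative to DMSO vehicle-only spheroids; n = 3.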

Data set [6] relates to HepG2. Kind of data set: Protection against AfB1-induced toxicity in 3D-spheroids of human HepG2 cells assessed as live cell area at 10 uM measured after 3 days by calcein-AM/Hoechst 33342 staining based high-content imaging analysis relative to control. It is filed as functional. In short, it runs like this:
as §1

Data set [7] relates to HepG2. In words: Protection against AfB1-induced toxicity in human HepG2 cells assessed as live cell area at 5 uM measured after 48 hrs by calcein-AM/Hoechst 33342 staining based high-content imaging analysis relative to control. In kind it is functional.
Data set [8] relates to HepG2. Kind of data set: Protection against AfB1-induced toxicity in human HepG2 cells assessed as increase in live cell area at >5 uM measured after 48 hrs by calcein-AM/Hoechst 33342 staining based high-content imaging analysis relative to control. In kind it is functional.
Data set [9] relates to HepG2. In words: Increase in live cell area in human HepG2 cells measured after 48 hrs by calcein-AM/Hoechst 33342 staining based high-content imaging analysis. It is filed as functional.
The test system of data set [10] is HepG2. Kind of data set: Protection against AfB1-induced toxicity in human HepG2 cells assessed as increase in live cell area measured after 48 hrs by calcein-AM/Hoechst 33342 staining based high-content imaging analysis. It is filed as functional.
The subject of data set [11] is HepG2. In words: Protection against AfB1-induced toxicity in human HepG2 cells assessed as increase in live cell area at >12.5 uM measured after 48 hrs by calcein-AM/Hoechst 33342 staining based high-content imaging analysis relative to control. It is filed as functional.
Data set [12] has as its system HepG2. Kind of data set: Protection against AfB1-induced toxicity in human HepG2 cells assessed as live cell area at 12.5 uM measured after 48 hrs by calcein-AM/Hoechst 33342 staining based high-content imaging analysis relative to control. It is filed as functional.

With `COc1ccc(C(=O)NCc2cccnc2)c(O)c1`, the outcome in data set [1] was inactive. In addition, the “%max” value in data set [2] is given as 33.5%.
The corresponding values for `CC(C)c1nc(CN(C)C(=O)N[C@H](C(=O)N[C@@H](Cc2ccccc2)C[C@H](O)[C@H](Cc2ccccc2)NC(=O)OCc2cncs2)C(C)C)cs1` [RITONAVIR] are “inactive” and 72%.
In the case of `COc1cc(OC)c2c(O)c3c(=O)cc(C)oc3cc2c1` [RUBROFUSARIN B], in data set [3], the Activity entry was “Toxic”. Further, the outcome in data set [1] was inactive. Besides, the “%max” value in data set [2] is 64.9%.
`COc1cc(O)c2c(=O)oc3cc(O)cc(C)c3c2c1`: the results for the Activity entry in data set [3] and in data set [6] were “Non-Toxic” and 95%, respectively. Moreover, the “%max” value in data set [4] is 67%. Also, the result in [5] was Active.
For `COC1=C(O)c2c(O)cc(C)c3c(O)cc(O)c(c23)C1=O`, in [7], the “%max” value is reported as 20.5%. Also, in [8], the outcome was inactive.
Regarding `COc1cc(C(O)c2ccccc2)ccc1O` (centres undefined), the “%max” value in data set [4] is on record as 41%.
The same measure, in the same setting: the same measure for `COc1ccc(C(=O)c2ccc(OC)cc2O)c(O)c1`: 53.9%.
Take `CC(=O)N[C@@H](CS)C(=O)O`: the result in data set [9] and in data set [10] was Active.
As to `COc1cc(O)c2c(=O)oc3cc(O)c(O)cc3c2c1`, in data set [3], the Activity result is reported as “Toxic”. The “%max” value in [4] is 65.7%.
Turning to `COc1cc(O)cc(OC)c1`, in [7], the “%max” value was 37%. The outcome in [8] was inactive.
Turning to `COc1cc(O)c2c(=O)c3ccccc3oc2c1`, the values for the Activity result in data set [3] and in data set [6] were “Toxic” and 72%, respectively. The “%max” value in [7] was 63.9%. The outcome in data set [5] was Active. Also, the outcome in data set [8] was inactive.
With `Cc1c(-c2cnccn2)ssc1=S`, the result in [9] and in data set [10] was Active.
On to `Cc1cc(O)cc2oc(=O)c3c(O)cc(O)cc3c12` [ALTERNARIOL], for which the outcome in data set [1] was inactive. Further, in data set [2], the “%max” value is recorded as 15.2%.
With `COC(=O)c1cc(O)cc(OC)c1C(=O)c1c(O)cc(C)cc1OC`, in data set [4], the “%max” value is 68.3%.
Regarding `COc1ccc(C(=O)c2ccccc2)c(O)c1` [OXYBENZONE], the result in [11] was inactive. Besides, in data set [12], the “%max” value is 61.6%.
On to `COc1cc(C(=O)c2ccccc2)ccc1O`, for which the “%max” value in data set [4] was 60.2%.

Source of the values: ChEMBL document CHEMBL4392876, “Natural-Product-Inspired Compounds as Countermeasures against the Liver Carcinogen Aflatoxin B1” (J Nat Prod, 2019).
